According to ChEMBL document CHEMBL4184106, “Discovering alkylamide derivatives of bexarotene as new therapeutic agents against triple-negative breast cancer” (Bioorg Med Chem Lett, 2018):
Calls of active or inactive are those of the source. The calls are words filed in the database; no cut-off is given here.

Columns and labels:
MCF7 [1] = assay: Inhibition of mammosphere formation in human MCF7 cells assessed as ratio of C-Myc to beta actin level at 5 uM by Western blot analysis (Rvb= 1); type: functional
How it was run: (§1)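 Post-treatment cell lysates were probed by Western blot for CSC markers, with β-actin as the loading control. Band densitometry was normalized to DMSO-treated samples.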

MCF7 [2] = assay: Cytotoxicity against human MCF7 cells assessed as reduction in cell viability at 5 uM by MTT assay; type: functional
MDA-MB-231 [3] = assay: Cytotoxicity against human MDA-MB-231 cells assessed as reduction in cell viability at 5 uM by MTT assay; type: functional
BT-549 [4] = assay: Cytotoxicity against human BT549 cells assessed as reduction in cell viability at 5 uM by MTT assay; type: functional
MCF-10A [5] = assay: Cytotoxicity against human MCF10A cells assessed as reduction in cell viability at 5 uM by MTT assay; type: cell-based
MDA-MB-231 [6] = assay: Cytotoxicity against human MDA-MB-231 cells assessed as reduction in cell viability by MTT assay; type: functional, cell-based
BT-549 [7] = assay: Cytotoxicity against human BT549 cells assessed as reduction in cell viability by MTT assay; type: functional, cell-based
MDA-MB-231 [8] = assay: Induction of apoptosis in human MDA-MB-231 cells assessed as ratio of cleaved caspase-3 to beta-actin level at 5 uM by western blot analysis (reference value: 1); type: functional
BT-549 [9] = assay: Induction of apoptosis in human BT549 cells assessed as ratio of cleaved caspase-3 to beta-actin level at 5 uM by western blot analysis (reference value: 1); type: functional
MCF-10A [10] = assay: Induction of apoptosis in human MCF10A cells assessed as ratio of cleaved caspase-3 to beta-actin level at 5 uM by western blot analysis (reference value: 1); type: cell-based
MCF7 [11] = assay: Induction of apoptosis in human MCF7 cells assessed as ratio of cleaved caspase-3 to beta-actin level at 5 uM by western blot analysis (reference value: 1); type: functional
MDA-MB-231 [12] = assay: Induction of apoptosis in human MDA-MB-231 cells assessed as ratio of cleaved caspase-8 to beta-actin level at 5 uM by western blot analysis (reference value: 1); type: functional
BT-549 [13] = assay: Induction of apoptosis in human BT549 cells assessed as ratio of cleaved caspase-8 to beta-actin level at 5 uM by western blot analysis (reference value: 1); type: functional
MCF-10A [14] = assay: Induction of apoptosis in human MCF10A cells assessed as ratio of cleaved caspase-8 to beta-actin level at 5 uM by western blot analysis (reference value: 1); type: cell-based
MCF7 [15] = assay: Induction of apoptosis in human MCF7 cells assessed as ratio of cleaved caspase-8 to beta-actin level at 5 uM by western blot analysis (reference value: 1); type: functional
MDA-MB-231 [16] = assay: Induction of apoptosis in human MDA-MB-231 cells assessed as ratio of cleaved caspase-9 to beta-actin level at 5 uM by western blot analysis (reference value: 1); type: functional
BT-549 [17] = assay: Induction of apoptosis in human BT549 cells assessed as ratio of cleaved caspase-9 to beta-actin level at 5 uM by western blot analysis (reference value: 1); type: functional
MCF-10A [18] = assay: Induction of apoptosis in human MCF10A cells assessed as ratio of cleaved caspase-9 to beta-actin level at 5 uM by western blot analysis (reference value: 1); type: cell-based
MCF7 [19] = assay: Induction of apoptosis in human MCF7 cells assessed as ratio of cleaved caspase-9 to beta-actin level at 5 uM by western blot analysis (reference value: 1); type: functional
MDA-MB-231 [20] = assay: Induction of apoptosis in nuclear fractions of human MDA-MB-231 cells assessed as ratio of cleaved PARP to beta-actin level at 10 uM by western blot analysis (reference value: 1); type: functional
MCF7 [21] = assay: Inhibition of colony formation in human MCF7 cells at 5 uM supplemented with fresh medium containing compound every 3 to 4 days for 7 days by crystal violet staining based adherent cell colony-forming assay; type: functional
How it was run: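 MCF-7 cells were plated for adherent colony formation and treated for 7 days. Colonies were counted at the end of treatment and normalized to untreated samples.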

MDA-MB-231 [22] = assay: Inhibition of colony formation in human MDA-MB-231 cells at 10 uM supplemented with fresh medium containing compound every 3 days for 10 days by microscopic method based soft agar colony formation assay; type: functional, cell-based
MDA-MB-231 [23] = assay: Anti-migratory activity against human MDA-MB-231 cells assessed as reduction in wound closure at 5 uM up to 24 hrs by wound-healing assay; type: functional, cell-based
How it was run: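 MDA-MB-231 monolayer was scratched to make a wound gap. Cells were treated alongside a DMSO vehicle control, and migration into the gap was imaged at 24 h.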

MCF7 [24] = assay: Inhibition of mammosphere formation in human MCF7 cells at 10 uM after 7 days by microscopic method; type: functional, cell-based
How it was run: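 MCF-7 cells were grown under mammosphere-forming conditions with compound. Spheres 60 μm or larger were counted for quantitation.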

MCF7 [25] = assay: Inhibition of mammosphere formation in human MCF7 cells assessed as ratio of KLF4 to beta actin level at 5 uM by Western blot analysis (Rvb= 1); type: functional; how it was run: as §1
MCF7 [26] = assay: Inhibition of mammosphere formation in human MCF7 cells assessed as ratio of Nanog to beta actin level at 5 uM by Western blot analysis (Rvb= 1); type: functional; how it was run: as §1
MCF7 [27] = assay: Inhibition of mammosphere formation in human MCF7 cells assessed as ratio of Oct4A to beta actin level at 5 uM by Western blot analysis (Rvb= 1); type: functional; how it was run: as §1
MCF7 [28] = assay: Inhibition of mammosphere formation in human MCF7 cells assessed as ratio of Sox2 to beta actin level at 5 uM by Western blot analysis (Rvb= 1); type: functional; how it was run: as §1
MDA-MB-231 [29] = assay: Inhibition of mammosphere formation in human MDA-MB-231 cells assessed as ratio of C-Myc to beta actin level at 5 uM by Western blot analysis (Rvb= 1); type: functional; how it was run: as §1
MDA-MB-231 [30] = assay: Inhibition of mammosphere formation in human MDA-MB-231 cells assessed as ratio of KLF4 to beta actin level at 5 uM by Western blot analysis (Rvb= 1); type: functional; how it was run: as §1
BT-549 [31] = assay: Inhibition of mammosphere formation in human BT549 cells assessed as ratio of C-Myc to beta actin level at 5 uM by Western blot analysis (Rvb= 1); type: functional
BT-549 [32] = assay: Inhibition of mammosphere formation in human BT549 cells assessed as ratio of KLF4 to beta actin level at 5 uM by Western blot analysis (Rvb= 1); type: functional
MDA-MB-231 [33] = assay: Effect on epithelial-mesenchymal transition in human MDA-MB-231 cells assessed as ratio of E-cadherin to beta-actin level at 5 uM by Western blot analysis (reference value: 1); type: functional
MDA-MB-231 [34] = assay: Effect on epithelial-mesenchymal transition in human MDA-MB-231 cells assessed as ratio of vimentin to beta-actin level at 5 uM by Western blot analysis (reference value: 1); type: functional
MDA-MB-231 [35] = assay: Effect on epithelial-mesenchymal transition in human MDA-MB-231 cells assessed as ratio of slug to beta-actin level at 5 uM by Western blot analysis (reference value: 1); type: functional
BT-549 [36] = assay: Effect on epithelial-mesenchymal transition in human BT549 cells assessed as ratio of E-cadherin to beta-actin level at 5 uM by Western blot analysis (reference value: 1); type: functional
BT-549 [37] = assay: Effect on epithelial-mesenchymal transition in human BT549 cells assessed as ratio of vimentin to beta-actin level at 5 uM by Western blot analysis (reference value: 1); type: functional
BT-549 [38] = assay: Effect on epithelial-mesenchymal transition in human BT549 cells assessed as ratio of slug to beta-actin level at 5 uM by Western blot analysis (reference value: 1); type: functional
MDA-MB-231 [39] = assay: Effect on beta-catenin translocation in cytosolic fraction of human MDA-MB-231 cells assessed as ratio of beta-catenin to beta-actin level at 10 uM by Western blot analysis (reference value: 1); type: functional
MDA-MB-231 [40] = assay: Effect on beta-catenin translocation in nuclear fraction of human MDA-MB-231 cells assessed as ratio of beta-catenin to beta-actin level at 10 uM by Western blot analysis (reference value: 1); type: functional
MDA-MB-231 [41] = assay: Induction of apoptosis in nuclear fractions of human MDA-MB-231 cells assessed as ratio of PARP to beta-actin level at 10 uM by western blot analysis (reference value: 1); type: functional
BT-549 [42] = assay: Effect on beta-catenin translocation in cytosolic fraction of human BT549 cells assessed as ratio of beta-catenin to beta-actin level at 10 uM by Western blot analysis (reference value: 1); type: functional
BT-549 [43] = assay: Effect on beta-catenin translocation in nuclear fraction of human BT549 cells assessed as ratio of beta-catenin to beta-actin level at 10 uM by Western blot analysis (reference value: 1); type: functional
BT-549 [44] = assay: Induction of apoptosis in nuclear fractions of human BT549 cells assessed as ratio of PARP to beta-actin level at 10 uM by western blot analysis (reference value: 1); type: functional
BT-549 [45] = assay: Induction of apoptosis in nuclear fractions of human BT549 cells assessed as ratio of cleaved PARP to beta-actin level at 5 uM by western blot analysis (reference value: 1)

**Q.** What does the source list for `C=C(c1ccc(C(=O)O)cc1)c1cc2c(cc1C)C(C)(C)CCC2(C)C` [BEXAROTENE]?
**A.** Ratio (MCF7 [1]): 1; Activity (MCF7 [2]): inactive; Activity (MDA-MB-231 [3]): inactive; Activity (BT-549 [4]): inactive; Activity (MCF-10A [5]): Non-Toxic; EC50 (MDA-MB-231 [6]): > 56 µM; EC50 (BT-549 [7]): > 56 µM; Ratio (MDA-MB-231 [8]): 2.7; Ratio (BT-549 [9]): 1.1; Ratio (MCF-10A [10]): 0.95; Ratio (MCF7 [11]): 0.9; Ratio (MDA-MB-231 [12]): 3.4; Ratio (BT-549 [13]): 1.1; Ratio (MCF-10A [14]): 1; Ratio (MCF7 [15]): 1; Ratio (MDA-MB-231 [16]): 3.2; Ratio (BT-549 [17]): 1.3; Ratio (MCF-10A [18]): 1.1; Ratio (MCF7 [19]): 1.2; Ratio (MDA-MB-231 [20]): 1.6; inhibition (MCF7 [21]): inactive; inhibition (MDA-MB-231 [22]): inactive; Activity (MDA-MB-231 [23]): inactive; inhibition (MCF7 [24]): inactive; Ratio (MCF7 [25]): 1; Ratio (MCF7 [26]): 1; Ratio (MCF7 [27]): 1.2; Ratio (MCF7 [28]): 0.8; Ratio (MDA-MB-231 [29]): 1.2; Ratio (MDA-MB-231 [30]): 1.3; Ratio (BT-549 [31]): 1.4; Ratio (BT-549 [32]): 1.2; Ratio (MDA-MB-231 [33]): 10.8; Ratio (MDA-MB-231 [34]): 0.4; Ratio (MDA-MB-231 [35]): 1; Ratio (BT-549 [36]): 9.2; Ratio (BT-549 [37]): 0.9; Ratio (BT-549 [38]): 1.3; Ratio (MDA-MB-231 [39]): 2.4; Ratio (MDA-MB-231 [40]): 1.8; Ratio (MDA-MB-231 [41]): 0.9; Ratio (BT-549 [42]): 2.2; Ratio (BT-549 [43]): 0.7; Ratio (BT-549 [44]): 1.8; Ratio (BT-549 [45]): 1.7
